Assay results as given in ChEMBL document CHEMBL1156274, “Potent arylsulfonamide inhibitors of tumor necrosis factor-alpha converting enzyme able to reduce activated leukocyte cell adhesion molecule shedding in cancer cell models” (J Med Chem, 2010).

Experiments:
[1] = molecular target: T1, Disintegrin and metalloproteinase domain-containing protein 17 (Homo sapiens, UniProt P78536); assay: Inhibition of human recombinant ADAM17 by fluorometric assay
[2] = molecular target: T1, Disintegrin and metalloproteinase domain-containing protein 17; settings: for inhibition: A2774, at 10 µM
[3] = molecular target: T2, Interstitial collagenase (Homo sapiens, UniProt P03956); assay: Inhibition of MMP1 by fluorometric assay
T2 sequence (P03956 whole entry): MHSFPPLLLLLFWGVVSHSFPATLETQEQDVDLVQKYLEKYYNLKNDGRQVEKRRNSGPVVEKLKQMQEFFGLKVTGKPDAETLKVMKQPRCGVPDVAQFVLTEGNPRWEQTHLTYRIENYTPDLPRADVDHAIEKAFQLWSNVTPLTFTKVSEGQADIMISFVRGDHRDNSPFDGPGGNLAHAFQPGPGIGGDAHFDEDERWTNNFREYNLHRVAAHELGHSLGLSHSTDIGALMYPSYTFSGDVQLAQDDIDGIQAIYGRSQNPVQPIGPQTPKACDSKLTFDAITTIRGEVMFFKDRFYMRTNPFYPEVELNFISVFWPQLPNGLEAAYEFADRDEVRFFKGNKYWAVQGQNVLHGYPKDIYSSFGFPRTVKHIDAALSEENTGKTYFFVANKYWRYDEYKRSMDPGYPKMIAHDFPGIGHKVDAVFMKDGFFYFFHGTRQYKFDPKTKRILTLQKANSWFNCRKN

[4] = molecular target: 72 kDa type IV collagenase (Homo sapiens, UniProt P08253)
[5] = molecular target: Matrix metalloproteinase-9 (Homo sapiens, UniProt P14780); assay: Inhibition of MMP9 by fluorometric assay
[6] = molecular target: Matrix metalloproteinase-14 (Homo sapiens, UniProt P50281); assay: Inhibition of human recombinant MMP14 by fluorometric assay
Outline: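 Fluorogenic substrate Mca-Lys-Pro-Leu-Gly-Leu-Dap(Dnp)-Ala-Arg-NH2 (2 μM final). Enzymes: APMA-activated (2 mM, 2 h, 37 °C) pro-MMP-1 at 2.0 nM; MMP-14 catalytic domain at 1.0 nM. Each enzyme preincubated 4 h at 25 °C with seven inhibitor concentrations in Tris 50 mM pH 7.5, NaCl, CaCl2, Brij-35, 1% DMSO. Fluorescence (ex 325/em 395 nm) read every 15 s for 20 min.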

[7] = molecular target: T3, Disintegrin and metalloproteinase domain-containing protein 10 (Homo sapiens, UniProt O14672); assay: Inhibition of human recombinant ADAM10 by fluorometric assay
T3 sequence (O14672 whole entry): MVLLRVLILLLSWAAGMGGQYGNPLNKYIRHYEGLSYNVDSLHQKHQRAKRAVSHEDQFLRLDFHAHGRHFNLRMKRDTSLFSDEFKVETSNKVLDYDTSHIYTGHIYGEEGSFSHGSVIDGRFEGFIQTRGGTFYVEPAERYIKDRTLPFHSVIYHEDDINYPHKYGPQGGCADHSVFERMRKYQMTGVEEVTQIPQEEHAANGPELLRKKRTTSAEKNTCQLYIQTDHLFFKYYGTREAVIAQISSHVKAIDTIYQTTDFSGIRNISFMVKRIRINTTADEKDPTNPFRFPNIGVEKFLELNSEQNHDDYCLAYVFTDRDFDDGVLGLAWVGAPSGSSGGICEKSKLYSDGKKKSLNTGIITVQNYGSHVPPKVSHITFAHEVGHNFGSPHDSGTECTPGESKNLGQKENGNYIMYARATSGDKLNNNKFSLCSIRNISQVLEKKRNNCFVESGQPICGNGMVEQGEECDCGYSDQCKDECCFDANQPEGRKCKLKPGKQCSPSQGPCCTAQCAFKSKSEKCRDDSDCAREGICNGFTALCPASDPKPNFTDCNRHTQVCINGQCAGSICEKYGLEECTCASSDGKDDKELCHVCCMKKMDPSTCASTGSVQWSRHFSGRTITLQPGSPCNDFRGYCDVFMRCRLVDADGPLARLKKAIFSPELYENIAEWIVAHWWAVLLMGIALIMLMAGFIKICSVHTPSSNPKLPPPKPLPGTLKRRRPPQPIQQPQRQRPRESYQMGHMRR
Outline: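 Recombinant human ADAM-10 (20 nM) preincubated with seven inhibitor concentrations for 1 h at 37 °C in Tris 25 mM, ZnCl2 25 μM, Brij-35 0.005%, pH 9. Fluorogenic substrate Mca-Lys-Pro-Leu-Gly-Leu-Dap(Dnp)-Ala-Arg-NH2 at 10 μM final. Fluorescence (ex 325/em 395 nm) monitored every 15 s for 20 min. IC50 from initial velocities versus inhibitor-free control; mean of three independent experiments in duplicate.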

[8] = molecular target: T1, Disintegrin and metalloproteinase domain-containing protein 17; assay: Inhibition of ADAM17 in human A2774 cells assessed as inhibition of constitutive sALCAM release by ELISA; assay type: cell-based
[9] = molecular target: T1, Disintegrin and metalloproteinase domain-containing protein 17; assay: Inhibition of ADAM17 in human A2774 cells assessed as inhibition of pervanadate-induced sALCAM release by ELISA; assay type: cell-based
[10] = molecular target: T1, Disintegrin and metalloproteinase domain-containing protein 17; assay: Inhibition of ADAM17 in human A2774 cells assessed as inhibition of EGF-induced sALCAM release by ELISA; assay type: cell-based
[11] = molecular target: T1, Disintegrin and metalloproteinase domain-containing protein 17; assay: Inhibition of ADAM17 in human SKOV3 cells assessed as inhibition of constitutive sALCAM release by ELISA; assay type: cell-based, SK-OV-3
[12] = test system: SK-OV-3; assay: Cytotoxicity against human SKOV3 cells after 72 hrs by MTT assay; assay type: cell-based; settings: sk-ov-3, 72 h
Outline: (§1)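 Cell lines grown in RPMI 1640 with 10% heat-inactivated FCS, 2 mM glutamine and penicillin-streptomycin at 37 °C, 5% CO2. Seeded at 2 × 10^3 cells/well and exposed to a range of inhibitor concentrations (DMSO stocks) for 24, 48 or 72 h at 37 °C. MTT added for 4 h, formazan dissolved in DMSO, absorbance read at 540 nm; mean of triplicates.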

[13] = molecular target: T1, Disintegrin and metalloproteinase domain-containing protein 17; assay: Inhibition of ADAM17 in human SKOV3 cells assessed as inhibition of EGF-induced sALCAM release by ELISA; assay type: cell-based, SK-OV-3
[14] = molecular target: T1, Disintegrin and metalloproteinase domain-containing protein 17; assay: Inhibition of ADAM17 in human MCF7 cells assessed as inhibition of constitutive sALCAM release by ELISA; assay type: cell-based
[15] = molecular target: T1, Disintegrin and metalloproteinase domain-containing protein 17; assay: Inhibition of ADAM17 in human MCF7 cells assessed as inhibition of pervanadate-induced sALCAM release by ELISA; assay type: cell-based
[16] = molecular target: T1, Disintegrin and metalloproteinase domain-containing protein 17; assay: Inhibition of ADAM17 in human MCF7 cells assessed as inhibition of EGF-induced sALCAM release by ELISA; assay type: cell-based
[17] = molecular target: T1, Disintegrin and metalloproteinase domain-containing protein 17; assay: Inhibition of ADAM17 in human MDA-MB-468 cells assessed as inhibition of constitutive sALCAM release by ELISA; assay type: cell-based
[18] = molecular target: T1, Disintegrin and metalloproteinase domain-containing protein 17; assay: Inhibition of ADAM17 in human MDA-MB-468 cells assessed as inhibition of pervanadate-induced sALCAM release by ELISA; assay type: cell-based
[19] = molecular target: T1, Disintegrin and metalloproteinase domain-containing protein 17; assay: Inhibition of ADAM17 in human MDA-MB-468 cells assessed as inhibition of EGF-induced sALCAM release by ELISA; assay type: cell-based
[20] = molecular target: T1, Disintegrin and metalloproteinase domain-containing protein 17; assay: Inhibition of ADAM17 in human GI-CA-N cells assessed as inhibition of constitutive sALCAM release by ELISA; assay type: cell-based
[21] = molecular target: T1, Disintegrin and metalloproteinase domain-containing protein 17; assay: Inhibition of ADAM17 in human GI-CA-N cells assessed as inhibition of pervanadate-induced sALCAM release by ELISA; assay type: cell-based
[22] = Cytotoxicity against human A2774 cells after 72 hrs by MTT assay; assay type: cell-based; settings: a2774, 72 h; outline: as §1
[23] = test system: MCF7; assay: Cytotoxicity against human MCF7 cells after 72 hrs by MTT assay; assay type: cell-based; settings: mcf7, 72 h; outline: as §1
[24] = test system: MDA-MB-468; assay: Cytotoxicity against human MDA-MB-468 cells after 72 hrs by MTT assay; assay type: cell-based; settings: mda-mb-468, 72 h; outline: as §1
[25] = Cytotoxicity against human GI-CA-N cells after 72 hrs by MTT assay; assay type: cell-based; outline: as §1

Chain of 72 kDa type IV collagenase (P08253 whole entry): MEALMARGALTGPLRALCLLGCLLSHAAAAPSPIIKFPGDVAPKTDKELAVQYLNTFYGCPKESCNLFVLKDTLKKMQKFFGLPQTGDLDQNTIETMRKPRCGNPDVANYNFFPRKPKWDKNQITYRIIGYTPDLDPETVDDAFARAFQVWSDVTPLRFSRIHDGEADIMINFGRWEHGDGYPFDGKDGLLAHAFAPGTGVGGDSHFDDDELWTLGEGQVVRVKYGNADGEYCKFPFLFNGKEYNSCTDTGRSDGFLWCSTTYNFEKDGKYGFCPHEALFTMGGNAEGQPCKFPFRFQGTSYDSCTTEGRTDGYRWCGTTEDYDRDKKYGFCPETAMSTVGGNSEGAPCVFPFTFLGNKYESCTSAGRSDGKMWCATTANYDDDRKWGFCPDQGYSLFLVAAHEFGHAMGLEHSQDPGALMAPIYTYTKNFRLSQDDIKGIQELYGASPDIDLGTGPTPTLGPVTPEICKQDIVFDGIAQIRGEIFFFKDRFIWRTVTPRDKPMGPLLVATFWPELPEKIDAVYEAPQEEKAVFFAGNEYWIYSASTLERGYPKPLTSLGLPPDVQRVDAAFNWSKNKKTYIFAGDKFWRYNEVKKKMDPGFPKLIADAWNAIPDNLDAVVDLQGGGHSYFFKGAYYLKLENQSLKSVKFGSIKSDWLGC
Chain of Matrix metalloproteinase-9 (P14780 whole entry): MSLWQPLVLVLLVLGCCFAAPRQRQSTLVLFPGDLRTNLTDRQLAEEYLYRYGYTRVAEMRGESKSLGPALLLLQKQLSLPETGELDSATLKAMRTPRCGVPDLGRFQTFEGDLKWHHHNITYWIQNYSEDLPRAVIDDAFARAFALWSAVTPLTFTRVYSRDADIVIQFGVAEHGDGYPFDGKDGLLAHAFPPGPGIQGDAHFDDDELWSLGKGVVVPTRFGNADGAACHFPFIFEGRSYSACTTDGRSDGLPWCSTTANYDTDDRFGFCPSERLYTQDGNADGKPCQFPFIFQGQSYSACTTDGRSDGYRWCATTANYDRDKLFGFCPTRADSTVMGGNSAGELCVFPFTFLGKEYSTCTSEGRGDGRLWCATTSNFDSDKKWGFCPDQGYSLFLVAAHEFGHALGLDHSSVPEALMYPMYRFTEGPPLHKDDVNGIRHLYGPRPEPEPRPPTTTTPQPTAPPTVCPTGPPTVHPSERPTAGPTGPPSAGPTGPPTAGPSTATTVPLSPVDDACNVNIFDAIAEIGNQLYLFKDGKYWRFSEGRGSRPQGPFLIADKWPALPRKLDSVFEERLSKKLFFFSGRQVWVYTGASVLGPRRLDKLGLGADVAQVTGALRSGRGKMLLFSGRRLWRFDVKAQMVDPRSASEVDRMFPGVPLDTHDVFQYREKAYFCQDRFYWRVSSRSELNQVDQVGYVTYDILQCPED
T1 sequence (P78536 whole entry, the tested form may be a part): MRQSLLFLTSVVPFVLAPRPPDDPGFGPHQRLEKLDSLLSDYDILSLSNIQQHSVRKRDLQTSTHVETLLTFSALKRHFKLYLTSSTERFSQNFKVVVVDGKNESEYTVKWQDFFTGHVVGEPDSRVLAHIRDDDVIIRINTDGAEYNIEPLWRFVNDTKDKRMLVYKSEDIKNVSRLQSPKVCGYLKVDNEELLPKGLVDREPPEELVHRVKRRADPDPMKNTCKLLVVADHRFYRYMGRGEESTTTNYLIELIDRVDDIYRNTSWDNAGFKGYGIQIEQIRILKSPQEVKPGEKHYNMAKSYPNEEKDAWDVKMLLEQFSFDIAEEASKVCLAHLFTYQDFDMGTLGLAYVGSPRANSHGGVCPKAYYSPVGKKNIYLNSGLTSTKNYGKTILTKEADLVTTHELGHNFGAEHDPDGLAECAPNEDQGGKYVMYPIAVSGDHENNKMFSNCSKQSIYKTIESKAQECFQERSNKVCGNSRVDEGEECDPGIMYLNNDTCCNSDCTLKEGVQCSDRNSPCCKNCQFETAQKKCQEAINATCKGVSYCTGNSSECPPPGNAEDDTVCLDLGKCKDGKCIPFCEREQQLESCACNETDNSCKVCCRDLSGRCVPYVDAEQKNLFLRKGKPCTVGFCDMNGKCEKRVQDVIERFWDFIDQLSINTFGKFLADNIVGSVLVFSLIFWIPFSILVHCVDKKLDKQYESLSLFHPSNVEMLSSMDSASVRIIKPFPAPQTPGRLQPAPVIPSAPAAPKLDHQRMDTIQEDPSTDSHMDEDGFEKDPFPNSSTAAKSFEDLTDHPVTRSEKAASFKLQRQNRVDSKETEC

Row | SMILES | IC50 [1] [µM] | inhibition [2] [%] | IC50 [3] [µM] | IC50 [4] [µM] | IC50 [5] [µM] | IC50 [6] [µM] | further results
1 | O=C(CNS(=O)(=O)c1ccc(-c2ccccc2)cc1)NO | 2.4 | 35 |  |  |  |  | 
2 | COc1ccc(S(=O)(=O)N(CC(=O)NO)OC(C)C)cc1 | 180 | 0 | 110 | 5 | 4.1 | 9.5 | 
3 | COc1ccc(S(=O)(=O)N(OC(C)C)[C@@H](C(=O)NO)C(C)C)cc1 | 10 | 0 | 1.1 | 0.19 | 0.17 | 0.24 | 
4 | COc1ccc(S(=O)(=O)N(Cc2cccnc2)[C@@H](C(=O)NO)C(C)C)cc1.Cl [CGS-27023A] | 0.16 | 33 |  |  |  |  | IC50 [7]: 0.89 µM; IC50 [8]: 18 µM; IC50 [9]: 0.38 µM; IC50 [10]: 3.2 µM; IC50 [11]: 13 µM; Activity [12]: Not Active; IC50 [13]: 0.11 µM; IC50 [14]: 6.9 µM; IC50 [15]: 0.75 µM; IC50 [16]: 3 µM; IC50 [17]: 1.4 µM; IC50 [18]: 10 µM; IC50 [19]: 0.75 µM; IC50 [20]: 4.4 µM; IC50 [21]: 1.1 µM; Activity [22]: Not Active; Activity [23]: Not Active; Activity [24]: Not Active; Activity [25]: Not Active
5 | CC(=O)NCC[C@@H](NS(=O)(=O)c1ccc(-c2ccccc2)cc1)C(=O)NO | 0.3 |  | 0.196 | 0.0007 | 0.0086 | 0.034 | 
6 | COc1ccc(S(=O)(=O)N(CC(C)C)[C@@H](C(=O)NO)C(C)C)cc1 | 1.1 | 9 | 0.056 | 0.029 | 0.0072 | 0.016 | 
7 | COc1ccc(S(=O)(=O)N(CC(=O)NO)CC(C)C)cc1 | 2.3 | 26 |  | 0.013 | 0.0048 | 0.013 | 
8 | CC(C)CN(CC(=O)NO)S(=O)(=O)c1ccc(-c2ccccc2)cc1 | 53 | 14 |  |  |  |  | 
9 | CC#CCOc1ccc(S(=O)(=O)N(CC(C)C)[C@H](CCN2C(=O)c3ccccc3C2=O)C(=O)NO)cc1 | 0.059 |  | 0.4 | 0.021 | 0.013 | 0.029 | IC50 [7]: 2 µM
10 | O=C(NO)[C@@H](CCN1C(=O)c2ccccc2C1=O)NS(=O)(=O)c1ccc(-c2ccccc2C(F)(F)F)cc1 | 44 |  | 5 | 0.39 | 0.43 | 1.8 | 
11 | O=C(CNS(=O)(=O)c1ccc(Br)cc1)NO | 3.9 | 13 | 0.27 | 0.04 | 0.29 | 0.36 | 
12 | CC#CCOc1ccc(S(=O)(=O)N[C@H](CCNC(=O)OCc2ccccc2)C(=O)NO)cc1 | 0.0016 |  | 1.1 | 0.017 | 0.046 | 0.21 | IC50 [7]: 0.24 µM; IC50 [8]: 0.26 µM; IC50 [9]: 0.011 µM; IC50 [10]: 0.89 µM; Activity [12]: Not Active; IC50 [13]: 0.0032 µM; IC50 [14]: 1.6 µM; IC50 [15]: 0.053 µM; IC50 [16]: 0.42 µM; IC50 [17]: 0.42 µM; IC50 [18]: 1.1 µM; IC50 [19]: 0.11 µM; IC50 [20]: 0.09 µM; IC50 [21]: 0.5 µM; Activity [22]: Not Active; Activity [23]: Not Active; Activity [24]: Not Active; Activity [25]: Not Active; IC50 ([2]; A2774): 0.011 µM
13 | O=C(NO)[C@@H](CCN1C(=O)c2ccccc2C1=O)NS(=O)(=O)c1ccc(Br)cc1 | 0.21 |  | 0.004 | 0.0015 | 0.0011 | 0.0009 | 
14 | COc1ccc(S(=O)(=O)NCC(=O)NO)cc1 |  | 32 |  |  |  | 0.21 | 
15 | CC(=O)NCC[C@@H](NS(=O)(=O)c1ccc(Br)cc1)C(=O)NO | 0.11 |  | 1.5 | 0.19 | 0.19 | 0.3 | IC50 [7]: 2.3 µM
16 | CC(C)ON(CC(=O)NO)S(=O)(=O)c1ccc(-c2ccccc2)cc1 | 120 | 0 |  |  |  |  | 
